Assay outcomes as filed in PubChem BioAssay.
MC4R antag cAMP = MC4R antagonists of cAMP signaling, primary screen, cell-based, TR-FRET, antagonist arm of biased-ligand search | Melanocortin receptor 4 (Homo sapiens), P32245 | MC4R-expressing cells, MTII-stimulated cAMP, LANCE TR-FRET | inhibition, % at 6.5 µM | actives 0.48% (n = 360,000) | AID 540295, 2011;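 active = inhibition above its plate's cutoff, the mean of tested wells on that plate plus 3 SD, cut at about 29% in these data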;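 note: 0% = Melanotan II alone and 100% = Melanotan II plus saturating MCL0020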
Target sequence (P32245 whole entry, looked up): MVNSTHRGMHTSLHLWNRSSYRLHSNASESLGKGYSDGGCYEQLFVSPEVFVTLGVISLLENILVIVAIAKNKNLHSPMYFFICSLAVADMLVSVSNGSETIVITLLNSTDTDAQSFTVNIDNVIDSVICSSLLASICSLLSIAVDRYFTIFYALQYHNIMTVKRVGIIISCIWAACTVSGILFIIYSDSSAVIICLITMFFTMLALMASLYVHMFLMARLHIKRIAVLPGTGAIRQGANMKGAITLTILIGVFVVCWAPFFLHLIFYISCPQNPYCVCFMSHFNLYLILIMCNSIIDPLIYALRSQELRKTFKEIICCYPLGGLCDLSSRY
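Test system: U2OS cells stably expressing human melanocortin 4 receptor (MC4R); also added: Melanotan II challenge; compound: 6.5 µM single dose; timing: 30-min compound preincubation, 1-h Melanotan II challenge, 1-h detection, room temperature; signal: Eu-cAMP/anti-cAMP TR-FRET, emission 671 nm; repeats: one well per compound, no replicates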
MC4R barr agon = MC4R agonists recruiting beta-arrestin, primary screen, cell-based, luminescence, agonist arm of biased-ligand search; actives 0.98% (n = 360,000); activation, % at 8.9 µM; U2OS MC4R beta-arrestin complementation; percent of melanotan II response, DMSO zero;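 active = activation above a per-plate cutoff, the mean activation of sample wells on that plate plus 3 SD, cut at about 8% in these data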
PfGluPho inh = PfG6PD enzyme inhibitors, primary screen, biochemical, fluorescence intensity, uHTS. glucose-6-phosphate dehydrogenase-6-phosphogluconolactonase (Plasmodium falciparum 3D7). PfGluPho enzyme, NADPH resazurin-diaphorase fluorescence. inhibition, % at 20 µM. actives 0.78% (n = 350,000). AID 504690, 2011;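 active = inhibition reaching at least a set limit at 20 µM in the primary screen, cut at about 59% in these data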;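 note: 0% = DMSO wells with substrate and 100% = DMSO wells lacking glucose-6-phosphate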
Beta2AR agonist = beta2AR agonists driving receptor internalization, primary screen, cell-based, FAP fluorogen, flow cytometry. actives 0.43% (n = 340,000). Beta-2 adrenergic receptor (Homo sapiens), P07550. response, % (test concentration not listed). Am2.2-beta2AR cells. AID 504454, 2011;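 active = response above a set limit, near 3 SD of response in nonfluorescent compounds, cut at about 42% in these data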
ABHD5-PLIN5 inh = ABHD5-PLIN5 interaction inhibitors, primary screen, cell lysate, split luciferase complementation, luminescence; Perilipin-5 (Homo sapiens) + 1-acylglycerol-3-phosphate O-acyltransferase ABHD5 (Homo …; inhibition, % at 4 µM; actives 0.78% (n = 360,000); Split G. princeps luciferase complementation, 4 h;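 active = inhibition above the mean inhibition across every tested compound plus 3 SD, cut at about 22% in these data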;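 note: 0% = DMSO only wells and the 100% control is not disclosed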
PfG6PD confirm = PfG6PD inhibitors, hit retest, confirmation, biochemical, fluorescence intensity, single concentration; shares compounds with PfGluPho inh; recombinant PfGluPho, NADPH-diaphorase-resazurin fluorescence; inhibition, % at 20 µM; actives 34% (n = 2,400);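 active = inhibition of at least 50% at 20 µM in any single replicate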;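 note: 0% = DMSO with substrate and 100% = DMSO lacking glucose-6-phosphate substrate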
Diaphorase 10uM = diaphorase inhibitors and chemical oxidizers, confirmation, counter-screen for P. falciparum G6PD inhibitor project, biochemical, fluorescence intensity, 10 µM NADPH; diaphorase-coupled resazurin reduction, NADPH 10 uM; AID 504862, 2011; actives 39% (n = 820); inhibition, % at 20 µM; shares compounds with PfGluPho inh;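 active = average inhibition reaching 50% or more with the compound at 20 µM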;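 note: resorufin red fluorescence formed as diaphorase reduces resazurin using NADPH; 0% = DMSO with enzyme and 100% = DMSO without enzyme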
Diaphorase 30uM = diaphorase inhibitors and chemical oxidizers, confirmation, counter-screen for P. falciparum G6PD inhibitor project, biochemical, fluorescence intensity, 30 µM NADPH. AID 504863, 2011. actives 29% (n = 820). Diaphorase/resazurin coupled assay, resorufin fluorescence. inhibition, % at 20 µM. shares compounds with PfGluPho inh;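 active = inhibition averaging 50% or more, tested at 20 µM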;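 note: 0% = DMSO with enzyme and 100% = DMSO wells lacking diaphorase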
An asterisk follows results filed as active; . = no result given. Compounds with a hit are over-represented: about 3% of the library has one in this group of screens.

SMILES	MC4R antag cAMP	MC4R barr agon	PfGluPho inh	Beta2AR agonist	ABHD5-PLIN5 inh	PfG6PD confirm	others
Brc1ccc(C2C3=C(Nc4ncnn42)c2ccccc2OC3c2ccncc2)cc1 (centres undefined)	13	1	83*	5	3	54*	Diaphorase 10uM=52*;Diaphorase 30uM=57*
COc1ccc(Br)c(OC)c1C(=O)NC(=O)Nc1nc(C)cc(C)n1	4	1	106*	-2	-3	74*	Diaphorase 10uM=68*;Diaphorase 30uM=65*
COc1cc(NCCCn2cnc(C(=O)Nc3ccc(C)c(C)c3)n2)cc(OC)c1OC	15	2	73*	7	-4	61*	Diaphorase 10uM=-17;Diaphorase 30uM=-16
COc1cc(CN2C(=O)C(CCc3ccccc3)ON=C2c2cnccn2)cc(OC)c1 (centres undefined)	16	0	.	.	3	.
COc1ccc(NC(=O)c2ccc3[nH]c(C)c(C)c3c2)c(OC)c1	17	2	62*	-21	-2	-4
Cc1ccc(NC(=O)C(=O)NCc2ccncc2)cc1	13	-3	1	1	-1	.
O=C(c1ccc2c(c1)OCO2)C1CCCN(Cc2ccc(OC(F)F)cc2)C1 (centres undefined)	0	2	22	2	6	.
CCOC(=O)c1ccc(N2CCCCC2)c(NS(=O)(=O)c2ccc(C)cc2)c1	-12	-2	6	5	-5	.
CCOc1ccc(/C=C2\CCC(C3CCCC3)C2=O)cc1 (centres undefined)	3	-1	12	6	-1	.
COC(=O)c1ccccc1NC1=C/C(=N\S(=O)(=O)c2ccc(C(=O)O)cc2)c2ccccc2C1=O	-1	-1	96*	61*	-12	86*	Diaphorase 10uM=64*;Diaphorase 30uM=64*
Cc1ccc(C(=O)C(C)[n+]2cccc(C(N)=O)c2)cc1 (centres undefined)	3	-1	-3	4	2	.
NNc1cc(C(=O)O)ccc1Cl	10	-2	1	-4	-2	.
C/C(=N\NC(=O)C1CCCC1)c1ccc(Cl)cc1Cl	-4	-2	2	-14	-5	.
COc1ccc(S(=O)(=O)Nc2cc(S(=O)(=O)N3CCOCC3)ccc2OC)cc1	24	-2	8	1	-1	.
COc1ccc(Cl)cc1NC(=O)CN(C)C(=O)c1cc(-c2ccncc2)nc2ccccc12	9	-3	-7	25	4	.
Cc1c(Cc2ccccc2)c(=O)oc2c(C)c(OCC(=O)NCC3CCC(C(=O)O)CC3)ccc12 (centres undefined)	1	-1	-25	14	-1	.
Cc1cccc(OCC(=O)NCC(=O)N/N=C/c2ccccc2)c1	-5	0	69*	0	-1	50*	Diaphorase 10uM=41;Diaphorase 30uM=41
COc1ccc(NC(=O)C2C(=O)N(CCO)C3(C)CC2c2ccccc2O3)cc1 (centres undefined)	10	3	69*	0	0	18
COc1ccc2c3c(ccc2c1)C(=O)/C(=C/O)CC3	11	26*	69*	-24	-3	45
COc1ccc(OCC(O)CNCCOc2ccccc2OC)c(C(C)(C)C)c1 (centres undefined)	6	3	5	12	-2	.
CC1CN(C(=S)NC2CCCC2)CC(C)O1 (centres undefined)	-1	1	0	5	3	.
O=C(Nc1cc(Cl)ccc1O)C1CC(c2c(F)cccc2Cl)=NO1 (centres undefined)	14	0	-14	-2	-2	.
O=C(CN1CCN(c2ccc(O)cc2)CC1)NCC(=O)Nc1ccc(F)c(F)c1F	-2	0	67*	-4	19	33
O=C(NCc1ccc(F)cc1)c1ccc2c(c1)S(=O)(=O)c1ccccc1C2=O	-3	-1	4	-4	-5	.
O=C(Nc1ccc(N2CCN(C(=O)c3ccco3)CC2)c(Cl)c1)c1cc2ccccc2o1	3	1	90*	27	4	43*	Diaphorase 10uM=47;Diaphorase 30uM=44
SMILES	MC4R antag cAMP	MC4R barr agon	PfGluPho inh	Beta2AR agonist	ABHD5-PLIN5 inh	PfG6PD confirm	others
N=c1n(CCN2CCOCC2)c2ccccc2n1CC(=O)c1ccc(Cl)c(Cl)c1	11	-3	114*	-1	9	1
Cc1cc(-c2nc(C)c(-c3nnc(SCC(=O)Nc4cc(Cl)cc(Cl)c4)n3C)s2)no1	3	-3	8	-7	6	.
[O-]/[N+](=C\c1ccco1)c1ccc(Cl)cc1	4	-2	89*	11	-14	62*	Diaphorase 10uM=38;Diaphorase 30uM=13
CC(C)c1ccccc1NC(=S)NCc1ccncc1	5	-2	3	2	-1	.
O=C(N/N=C/c1cccc(Oc2ccc([N+](=O)[O-])cc2[N+](=O)[O-])c1)c1cncc(Br)c1	7	-2	98*	12	4	69*	Diaphorase 10uM=69*;Diaphorase 30uM=58*
COc1ccc2c(c1)CCc1c(C(=O)NCc3ccc(F)cc3)noc1-2	12	7	-10	-5	5	.
O=C(Nc1sc2c(c1C(=O)O)CCCC2)c1ccc(Cl)cc1	11	0	124*	10	-5	77*	Diaphorase 10uM=73*;Diaphorase 30uM=72*
CCN(CC(=O)NC(=O)NCc1ccccc1)Cc1ccccc1	16	-3	2	-5	4	.
COc1ccc(N2C(=O)C3CC(C)=C(C)CC3C2=O)c(OC)c1 (centres undefined)	2	2	-2	10	0	.
Cc1ccc(NNS(=O)(=O)c2ccc(C)cc2)cc1	-1	3	99*	8	-9	54*	Diaphorase 10uM=30;Diaphorase 30uM=-6
O=C(CNC(=O)c1ccco1)OCC(=O)c1ccc([N+](=O)[O-])cc1	4	-2	63*	4	-8	66*	Diaphorase 10uM=-5;Diaphorase 30uM=-4
COC(=O)c1ccccc1NC(=O)Nc1cc(C(C)(C)C)on1	5	-3	1	-16	-5	.
O=[N+]([O-])c1cccc(SSc2cccc([N+](=O)[O-])c2)c1	-13	-3	115*	3	36*	52*	Diaphorase 10uM=-8;Diaphorase 30uM=-6
Cc1cccc(C2(c3cccc(C)c3)CC2C(=O)Nc2ccc([N+](=O)[O-])cc2O)c1 (centres undefined)	10	3	113*	26	-32	60*	Diaphorase 10uM=55*;Diaphorase 30uM=38
Cc1cccc(NC(=O)CN2CCN(C(=O)c3oc4c(Cl)cccc4c3C)CC2)c1C	-10	-2	3	-16	7	.
